4 compounds from ChEMBL document CHEMBL5620402, “Development of submicromolar 17β-HSD10 inhibitors and their in vitro and in vivo evaluation” (Eur J Med Chem, 2023) can be followed below.

The nature of series [1]: PBS buffer - Octanol distribution coefficient, logD of the compound at pH 7.4 by UHPLC-DAD-MS analysis. The format is physicochemical. The method in brief:
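Compound (0.25 mg) was put into 500 μL of a 1:1 water–octanol (logP) or PBS pH 7.4–octanol (logD) mixture. Samples were shaken 30 min and centrifuged 10 min at 10,000 rcf. Each phase was quantified by UHPLC-DAD-MS against calibration lines.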

Series [2] can be described thus: Dissociation constant, pKa of compound using buffers of given pH (range from 3.0 to 11.5) by UV-VIS spectrophotometry. Format: physicochemical. Put shortly:
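Compound (10 μL of 1 mg/mL) was put into 490 μL of buffers spanning pH 3.0–11.5 in 0.5-unit steps. UV spectra were scanned at 200–400 nm and 20 °C. pKa was fitted from the sigmoidal absorbance of the dissociated form versus pH.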

Series [3] deals with T1, 3-hydroxyacyl-CoA dehydrogenase type-2 (Homo sapiens, UniProt Q99714).
T1 sequence (Q99714 whole entry): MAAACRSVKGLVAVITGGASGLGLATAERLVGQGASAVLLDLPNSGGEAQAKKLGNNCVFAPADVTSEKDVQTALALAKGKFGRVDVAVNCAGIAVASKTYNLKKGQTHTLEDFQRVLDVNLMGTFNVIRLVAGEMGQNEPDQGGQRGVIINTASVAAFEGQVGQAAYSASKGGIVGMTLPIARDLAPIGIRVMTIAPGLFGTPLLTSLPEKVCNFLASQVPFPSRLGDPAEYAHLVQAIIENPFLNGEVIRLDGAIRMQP
Description: Inhibition of recombinant 17beta-HSD10 (unknown origin) expressed in Escherichia coli BL21 (DE3) assessed as residual activity using acetoacetyl-CoA as substrate by SAAC method. The method in brief:
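Recombinant 17β-HSD10 from E. coli BL21(DE3), 0.15 μg, was mixed with 320 μmol/L NADH in 10 mM Tris-HCl pH 7.4 buffer (150 mM NaCl, 1 mM DTT, 0.001% Tween 20, 0.01% BSA). It was preincubated 5 min at 37 °C with inhibitor, then 320 μmol/L acetoacetyl-CoA was added. A340 was followed for 5 min. IC50 came from non-linear regression of ≥3 independent runs in triplicate; Ki was calculated from IC50 per Cer et al.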

For series [4], the target named is T2, Citrate synthase, mitochondrial (Sus scrofa) (UniProt P00889).
T2 sequence (whole entry): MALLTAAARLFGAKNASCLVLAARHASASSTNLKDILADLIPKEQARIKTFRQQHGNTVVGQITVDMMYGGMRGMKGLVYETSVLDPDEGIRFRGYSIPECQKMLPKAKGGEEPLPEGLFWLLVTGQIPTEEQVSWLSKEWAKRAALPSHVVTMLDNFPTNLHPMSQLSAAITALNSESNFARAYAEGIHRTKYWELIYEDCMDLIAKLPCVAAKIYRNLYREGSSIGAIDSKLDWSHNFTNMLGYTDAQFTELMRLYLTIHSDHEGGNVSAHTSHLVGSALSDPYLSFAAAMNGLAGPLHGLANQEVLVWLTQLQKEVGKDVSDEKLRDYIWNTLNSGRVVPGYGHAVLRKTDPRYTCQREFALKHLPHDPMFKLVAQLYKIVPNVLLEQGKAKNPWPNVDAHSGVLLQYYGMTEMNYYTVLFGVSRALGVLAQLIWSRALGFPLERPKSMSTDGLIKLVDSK
Description: Inhibition of pig brain mitochondrial citrate synthase assessed as activity at 50 uM by DTNB method (reference value: 100 + /- 5.5%). Details: scale not given: the % may be the effect or the level left; call rule not given here. As to conditions: Mitochondria.

For another series, the species on record is Sus scrofa. Description: Inhibition of pig brain mitochondrial Complex I assessed as rotenone-sensitive rate of the NADH oxidation by measuring activity by spectrophotometric ally method (reference value: 100 + /- 3.3%). Also on record: scale not given: the % may be the effect or the level left. Conditions: Mitochondria. Put shortly: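 Sonicated pig brain mitochondria (1 mg/mL protein) were held in 25 mM KH2PO4, 5 mM MgCl2 pH 7.2 with 2 mM KCN. They were incubated with 50 μM drug for 30 min at 30 °C. The reaction was started with coenzyme Q10 and NADH (100 μM each), and A340 was read for 5 min. The rotenone (10 μM)-insensitive background was subtracted. At least three measurements.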

For series [5], the target named is T3, Amine oxidase [flavin-containing] B (Sus scrofa, UniProt Q6PLK3).
T3 sequence (Q6PLK3 whole entry): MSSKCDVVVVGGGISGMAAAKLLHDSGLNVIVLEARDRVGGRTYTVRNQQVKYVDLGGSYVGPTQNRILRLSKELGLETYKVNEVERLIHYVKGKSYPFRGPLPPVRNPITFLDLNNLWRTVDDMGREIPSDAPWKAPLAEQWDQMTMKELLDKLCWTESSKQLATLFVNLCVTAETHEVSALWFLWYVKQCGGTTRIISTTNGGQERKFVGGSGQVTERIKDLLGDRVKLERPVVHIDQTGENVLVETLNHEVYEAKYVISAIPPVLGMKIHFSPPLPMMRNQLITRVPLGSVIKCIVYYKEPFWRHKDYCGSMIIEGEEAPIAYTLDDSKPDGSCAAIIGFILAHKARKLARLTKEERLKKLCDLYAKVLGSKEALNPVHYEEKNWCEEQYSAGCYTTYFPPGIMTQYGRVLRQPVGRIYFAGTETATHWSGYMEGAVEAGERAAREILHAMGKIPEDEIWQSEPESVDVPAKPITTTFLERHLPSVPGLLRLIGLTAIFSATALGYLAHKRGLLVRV
Description: Inhibition of pig brain mitochondrial MAO-B using [14C]PEA as substrate incubated for 60 mins by liquid scintillation counting analysis. The format is mitochondria, Mitochondria. Put shortly:
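Pig brain mitochondria were preincubated with drug at 5–7 concentrations (1–1000 μM) for 60 min at 37 °C. Radiolabelled substrate was then added: [3H]5-HT for MAO-A (20 min) or [14C]PEA for MAO-B (1 min). The aldehyde product was counted by liquid scintillation. IC50 came from four-parameter logistic fits; mean ± SE of ≥2 runs.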

A short description of series [6]: Inhibition of complex I linked mitochondrial respiration in isolated pig brain mitochondria by O2k respirometry. Details: species or system Sus scrofa. The method in brief: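 Respirometry (Oxygraph-2k) of purified pig brain cortex mitochondria in state 3. Substrates were malate + pyruvate + ADP (Complex I) or ADP + rotenone + succinate (Complex II). One chamber was titrated with compound (10–20 concentrations, final 1.25–500 μM) and the other with DMSO; rates were expressed relative to DMSO. IC50 came from four-parameter logistic fits.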

The test system of the next series is HEK293. The series is described as follows: Cytotoxicity against human HEK293 cells assessed as change in ATP level at 10 uM measured after 48 hrs by CellTiter-Glo assay. Format: toxicity, cell-based. Conditions: hek293, 48 h. The method in brief: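 HEK293 or SH-SY5Y cells in DMEM with 10% FBS, 2 mM glutamine and NEAA were seeded at 7,500 cells per well and grown 24 h. They were then exposed to 1 or 10 μM compound (final 1% DMSO) for 48 h. ATP was read by CellTiter-Glo luminescence after CellTox Green, normalised to 1% DMSO and 100 μM valinomycin controls. At least two experiments in tetraplicate.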
(ATP-based viability assays read luminescence as a measure of living cells.)

The nature of series [7]: Partition coefficient between Water and Octanol, logP of the compound by UHPLC-DAD-MS analysis. Conditions: pH 7.4.

Structures are written as SMILES.

Compound `CC(=O)Nc1ccc2nc(NC(=O)Nc3ccc(O)c(Cl)c3)sc2c1` returned a logD in series [1] of 3.35. In addition, the pKa in series [2] stood at 9.83. Also, the IC50 in series [3] was found to be 340 nM; in [5] (read-out: IC50), 120000 nM; in [6] it was 36400 nM. For the same compound, in series [3], the Ki was 250 nM. Moreover, the Activity in series [4] was 99.9%; in the series filed under Sus scrofa, 24.3%; in the series with HEK293, “Non-Toxic”. In addition, in [7], the logP turned out to be 3.66.

Turning to `O=C(Nc1ccc(O)c(Cl)c1)Nc1nc2ccc(C(=O)O)cc2s1`, the logD in series [1] amounted to 0.75. Also, in series [2], the pKa worked out at 9.75. For the same compound, the IC50 in series [3] stood at 310 nM; in [5] (read-out: IC50), 81000 nM; in [6] it was 93000 nM. The inhibitory constant (Ki) in series [3] came out at 230 nM. For the same compound, the values for the Activity (in series [4]; in the series filed under Sus scrofa; in the series with HEK293) were 100%, 87.7% and “Non-Toxic”, respectively. For the same compound, the logP in series [7] came out at 1.19.

For the compound `COc1ccc2nc(NC(=O)Nc3ccc(O)c(C(F)(F)F)c3)sc2c1`, the logD in series [1] stood at 5.06. For the same compound, the pKa in [2] worked out at 11.2. The IC50 was 570 nM in series [3], “Not Active” in [5] and 28000 nM in [6]. The Ki in series [3] was 440 nM. For the same compound, the Activity in [4] was 92.7%; in the series filed under Sus scrofa, 5.3%; in the series with HEK293, “Non-Toxic”. Besides, in series [7], the logP amounted to 4.28.

`NC(=O)c1ccc2nc(NC(=O)Nc3ccc(O)c(Cl)c3)sc2c1`: the logD in series [1] is 3.34. Also, the pKa in series [2] was found to be 9.35. The IC50 came out at 840 nM in series [3], 84000 nM in series [5] (read-out: IC50) and 88000 nM in series [6]. Also, in [3], the Ki came to 650 nM. Also, the Activity in series [4] was 94.4%; in the series filed under Sus scrofa, 25.2%; with HEK293, “Non-Toxic”. Besides, the logP in series [7] worked out at 3.32.

In general, logD refers to lipophilicity at a set pH, counting ionised and neutral species. The term pKa denotes the pH at which an ionisable group is half protonated. As usually defined, the IC50 is the concentration needed to halve the response being measured. What is called Ki is the dissociation constant of the complex between target and ligand, obtained from inhibition or displacement. In general, logP refers to the decadic logarithm of the partition coefficient of the neutral form, usually between octanol and water.
